Measured values collected from several papers.
Compare with care: the assays were run in different laboratories.

`CC(C)[C@H](N)C(=O)N[C@H](Cc1ccccc1)C(=O)N[C@@H](Cc1ccccc1)C(=O)N[C@H](CCCN)C(=O)N[C@H](C(=O)N[C@H](CCCNC(=N)N)C(=O)O)[C@@H](C)O` gave a haemolysis of under 10% (haemolysis; human; 100 µM).
`CCCCCCCCNC(C)C(O)c1ccc(SC(C)C)cc1` (stereo not shown) has a haemolysis of over 18% (haemolysis; human; 50 µM, 3 h).
The clearance of `C[C@]1(O)CCCN(c2nc(Nc3ccc(S(=O)(=O)N[C@H]4CC[C@H](CN5CCN(c6ccc(C7CCC(=O)NC7=O)c(F)c6)CC5)CC4)cc3F)ncc2C(F)(F)F)C1` (stereo partly shown) is reported as 6 mL/min/kg (rat, plasma; intravenous, 2 mg/kg).
`CC(C)[C@@H]1NC(=O)[C@@H](CCCNC(=N)N)NC(=O)[C@H]([C@@H](C)O)NC(=O)[C@@H](C)NC(=O)[C@H](Cc2ccccc2)NC(=O)[C@@H](Cc2ccccc2)NC1=O` gave a haemolysis of under 10% (haemolysis; human; 100 µM).
The clearance of `C[C@]1(O)CCCN(c2nc(Nc3ccc(S(=O)(=O)N[C@H]4CC[C@H](CN5CCN(c6ccc(C7CCC(=O)NC7=O)cc6F)CC5)CC4)cc3F)ncc2C(F)(F)F)C1` (stereo partly shown) is reported as 12 mL/min/kg (rat, plasma; intravenous, 2 mg/kg).
`C[C@H]1Oc2cc(cnc2N)-c2c(nn(C)c2C#N)CN(C)C(=O)c2ccc(F)cc21` gave a CL/F of 16.7 mL/min/kg (male Sprague-Dawley rat, plasma; oral, 50 mg/kg, single dose).
`CC(C)[C@@H]1NC(=O)[C@@H](CCCNC(=N)N)NC(=O)[C@H]([C@@H](C)O)NC(=O)[C@@H](CCCCN)NC(=O)[C@H](Cc2ccccc2)NC(=O)[C@@H](Cc2ccccc2)NC1=O` gave a haemolysis of under 10% (haemolysis; human; 100 µM).
`CO[C@H]1C[C@H](O[C@@H]2/C(C)=C/C[C@@H]3C[C@@H](C[C@]4(CC[C@H](C)[C@@H](C5CCCCC5)O4)O3)OC(=O)[C@@H]3C=C(C)/C(=N/O)[C@H]4OC/C(=C\C=C\[C@@H]2C)[C@]43O)O[C@@H](C)[C@@H]1O` gave a haemolysis of over 18% (haemolysis; human; 50 µM, 3 h).
The clearance of `C[C@]1(O)CCCN(c2nc(Nc3ccc(S(=O)(=O)N[C@@H]4CCN(CC5CCN(c6ccc(C7CCC(=O)NC7=O)cc6F)CC5)C[C@H]4F)cc3F)ncc2C(F)(F)F)C1` (stereo partly shown) is reported as 12 mL/min/kg (rat, plasma; intravenous, 2 mg/kg).
The CL/F of `CCCc1nc2c(C)cc(-c3nc4ccccc4n3C)cc2n1Cc1ccc(-c2ccccc2C(=O)O)cc1` is reported as 78 mL/min/kg (male Sprague-Dawley rat, plasma; oral, 8 mg/kg, single dose).
